Activity calls are given as the source filed them. The calls are words filed in the database; no cut-off is given here.
Key:
[1] = tested on: HepG2; assay: Cytotoxicity against human HepG2 cells at 50 uM; format: functional
Outline: (§1)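 Cells were treated with compound at 50 µM. The read-out was metabolic activity, and the value is given as the percent reduction in metabolic activity.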

[2] = tested on: NIH3T3; assay: Cytotoxicity against mouse NIH/3T3 cells at 50 uM; format: functional; outline: as §1
[3] = tested on: Mammaliicoccus lentus; assay: Antimicrobial activity against Staphylococcus lentus DSM 6672; format: functional, organism-based
[4] = tested on: Xanthomonas campestris; assay: Antimicrobial activity against Xanthomonas campestris DSM 2405; format: functional, organism-based
[5] = biological target: Human immunodeficiency virus type 1 reverse transcriptase (Human immunodeficiency virus 1) (UniProt Q72547); assay: Inhibition of HIV1 reverse transcriptase by ELISA
[6] = tested on: Pseudomonas syringae; assay: Antimicrobial activity against Pseudomonas syringae DSM 50252; format: functional, organism-based
[7] = biological target: Acetylcholinesterase (Homo sapiens) (UniProt P22303); assay: Inhibition of acetylcholinesterase by colorimetric assay
[8] = tested on: Ralstonia solanacearum; assay: Antimicrobial activity against Ralstonia solanacearum DSM 9544; format: functional, organism-based
[9] = tested on: Erwinia amylovora; assay: Antimicrobial activity against Erwinia amylovora DSM 50901; format: functional, organism-based
[10] = tested on: Pseudomonas aeruginosa; assay: Antimicrobial activity against Pseudomonas aeruginosa DSM 50071; format: functional, organism-based
[11] = tested on: Staphylococcus epidermidis; assay: Antimicrobial activity against Staphylococcus epidermidis DSM 20044; format: functional, organism-based
[12] = tested on: Escherichia coli; assay: Antimicrobial activity against Escherichia coli K-12 DSM 498; format: functional, organism-based
[13] = tested on: Pseudomonas fluorescens; assay: Antimicrobial activity against Pseudomonas fluorescens NCIMB 10586; format: functional, organism-based
[14] = tested on: Candida albicans; assay: Antimicrobial activity against Candida albicans DSM 6425; format: functional, organism-based
[15] = Inhibition of phosphodiesterase 4 by colorimetric assay
[16] = biological target: Glycogen synthase kinase-3 beta (Homo sapiens) (UniProt P49841); assay: Inhibition of GSK3-beta
[17] = tested on: Cutibacterium acnes; assay: Antimicrobial activity against Propionibacterium acnes DSM 1897; format: functional, organism-based
[18] = biological target: T1, Tyrosine-protein phosphatase non-receptor type 1 (Homo sapiens) (UniProt P18031); assay: Inhibition of protein tyrosine phosphatase 1b by colorimetric assay
T1 sequence (whole entry): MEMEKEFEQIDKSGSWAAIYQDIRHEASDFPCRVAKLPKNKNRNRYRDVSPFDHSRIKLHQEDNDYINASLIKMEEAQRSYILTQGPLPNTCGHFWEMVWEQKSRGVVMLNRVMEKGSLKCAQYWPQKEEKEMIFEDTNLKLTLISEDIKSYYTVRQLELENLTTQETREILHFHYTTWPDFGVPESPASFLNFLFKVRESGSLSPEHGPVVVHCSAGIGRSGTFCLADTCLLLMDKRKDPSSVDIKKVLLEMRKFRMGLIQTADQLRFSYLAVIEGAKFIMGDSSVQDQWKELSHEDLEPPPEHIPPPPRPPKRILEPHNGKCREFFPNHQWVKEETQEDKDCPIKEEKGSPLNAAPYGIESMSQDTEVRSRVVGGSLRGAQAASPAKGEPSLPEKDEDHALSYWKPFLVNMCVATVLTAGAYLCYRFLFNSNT

[19] = tested on: Bacillus subtilis; assay: Antimicrobial activity against Bacillus subtilis DSM 347; format: functional, organism-based

Glycogen synthase kinase-3 beta (Homo sapiens), sequence (P49841 whole entry, looked up): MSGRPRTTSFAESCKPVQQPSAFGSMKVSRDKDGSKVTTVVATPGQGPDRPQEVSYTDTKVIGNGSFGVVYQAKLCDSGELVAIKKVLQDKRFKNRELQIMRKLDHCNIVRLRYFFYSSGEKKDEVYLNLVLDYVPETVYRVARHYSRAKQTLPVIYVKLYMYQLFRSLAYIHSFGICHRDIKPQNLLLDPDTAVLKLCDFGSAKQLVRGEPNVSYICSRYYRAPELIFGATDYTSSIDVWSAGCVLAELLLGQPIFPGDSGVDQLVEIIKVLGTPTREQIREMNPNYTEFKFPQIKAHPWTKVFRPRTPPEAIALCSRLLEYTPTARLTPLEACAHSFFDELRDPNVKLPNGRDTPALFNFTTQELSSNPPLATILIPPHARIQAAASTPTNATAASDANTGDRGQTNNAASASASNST
Acetylcholinesterase (Homo sapiens), sequence (P22303 whole entry): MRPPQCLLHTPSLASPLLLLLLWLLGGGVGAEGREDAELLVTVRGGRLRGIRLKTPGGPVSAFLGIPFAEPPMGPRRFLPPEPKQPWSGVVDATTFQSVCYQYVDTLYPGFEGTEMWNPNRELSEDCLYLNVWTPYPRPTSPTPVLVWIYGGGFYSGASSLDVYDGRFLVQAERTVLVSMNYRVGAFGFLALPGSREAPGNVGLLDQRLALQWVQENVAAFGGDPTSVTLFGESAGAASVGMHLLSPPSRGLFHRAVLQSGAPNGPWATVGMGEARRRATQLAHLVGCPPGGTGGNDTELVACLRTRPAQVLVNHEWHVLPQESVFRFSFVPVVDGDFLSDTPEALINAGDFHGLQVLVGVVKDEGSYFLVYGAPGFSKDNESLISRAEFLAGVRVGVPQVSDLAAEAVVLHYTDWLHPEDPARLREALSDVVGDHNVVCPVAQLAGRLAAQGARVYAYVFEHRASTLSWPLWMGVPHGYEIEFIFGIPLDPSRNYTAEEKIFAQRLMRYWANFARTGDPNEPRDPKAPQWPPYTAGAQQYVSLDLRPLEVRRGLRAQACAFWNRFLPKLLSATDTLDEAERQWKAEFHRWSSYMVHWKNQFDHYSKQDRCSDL

Compound | Activity [1] | Activity [2] | Activity [3] | Activity [4] | Activity [5] | Activity [6] | Activity [7] | Activity [8] | Activity [9] | Activity [10] | Activity [11] | Activity [12] | Activity [13] | Activity [14] | Activity [15] | Activity [16] | Activity [17] | Activity [18] | Activity [19]
COc1ccc(/C=c2/[nH]c(=O)/c(=C/C(C)C)[nH]c2=O)cc1 | 44% | 64% |  |  |  |  |  |  |  |  |  |  |  |  |  |  |  |  | 
COc1oc(CCCCC(C)(C)O)c(C)c(=O)c1C |  |  | inactive | inactive | inactive | inactive | inactive | inactive | inactive | inactive | inactive | inactive | inactive | inactive | inactive | inactive | inactive | inactive | inactive
COc1oc(CCCCC(C)C)c(C)c(=O)c1C |  |  | inactive | inactive | inactive | inactive | inactive | inactive | inactive | inactive | inactive | inactive | inactive | inactive | inactive | inactive | inactive | inactive | inactive

Reference: ChEMBL document CHEMBL1212932, “Nocapyrones A-D, gamma-pyrones from a Nocardiopsis strain isolated from the marine sponge Halichondria panicea” (2010)
